Positions of bridges follow the written chain, without caps; N, C: chain ends. Residues, ends and D or L forms follow the SMILES beside them.
Key:
TRPV1 [1] = details: animal studies, ref Kaszas et al., 2012, Lebovitz et al.; cited from earlier work
TRPV1 [2] = details: cited from earlier work
TRPV3 = test: Whole-cell patch-clamp of TRPV3; type: cell-based; details: n = 4
Method in brief: (§1)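 Channels transiently expressed in HEK293T cells (DMEM, 10% FBS, 37 °C, 5% CO2; Lipofectamine 3000) and recorded 24–48 h after transfection. Whole-cell, ~4 MΩ pipettes, 60% series-resistance compensation. Bath and pipette: 130 mM NaCl, 10 mM glucose, 0.2 mM EDTA, 3 mM HEPES pH 7.2. Sampled 10 kHz, filtered 2.9 kHz, 22 °C, rapid gravity perfusion. Mean ± SEM.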

[3] = biological target: T1, TRPV1 channels expressed in HEK293T cells (murine TRPV1, E571A, C-terminal eYFP) (Mus musculus, UniProt Q704Y3, E571A); test: TRPV1 desensitization on prolonged application and recovery; type: cell-based; details: RhTx2 300 μM vs RhTx 10 μM
T1 sequence (Q704Y3 whole entry E571A, the tested form may be a part): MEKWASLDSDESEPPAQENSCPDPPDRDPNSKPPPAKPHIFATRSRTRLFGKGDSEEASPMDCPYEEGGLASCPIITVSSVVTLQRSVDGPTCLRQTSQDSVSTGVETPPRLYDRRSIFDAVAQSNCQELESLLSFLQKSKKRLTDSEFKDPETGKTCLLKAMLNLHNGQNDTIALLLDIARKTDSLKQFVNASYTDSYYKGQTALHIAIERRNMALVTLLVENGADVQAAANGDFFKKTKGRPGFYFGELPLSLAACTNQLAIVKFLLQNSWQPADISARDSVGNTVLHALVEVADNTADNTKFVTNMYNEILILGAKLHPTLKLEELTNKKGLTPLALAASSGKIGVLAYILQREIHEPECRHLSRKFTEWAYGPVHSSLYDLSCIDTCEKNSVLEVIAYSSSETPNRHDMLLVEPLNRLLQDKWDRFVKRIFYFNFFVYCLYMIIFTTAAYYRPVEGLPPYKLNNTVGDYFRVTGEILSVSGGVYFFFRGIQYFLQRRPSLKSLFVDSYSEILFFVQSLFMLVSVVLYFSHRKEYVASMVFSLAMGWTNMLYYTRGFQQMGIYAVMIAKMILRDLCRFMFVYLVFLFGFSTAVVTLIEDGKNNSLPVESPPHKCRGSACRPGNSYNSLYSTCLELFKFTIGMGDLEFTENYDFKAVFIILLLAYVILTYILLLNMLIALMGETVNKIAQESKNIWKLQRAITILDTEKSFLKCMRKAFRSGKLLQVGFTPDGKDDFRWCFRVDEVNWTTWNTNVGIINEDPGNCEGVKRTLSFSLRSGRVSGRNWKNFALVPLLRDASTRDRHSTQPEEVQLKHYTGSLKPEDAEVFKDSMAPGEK

[4] = biological target: T1, TRPV1 channels expressed in HEK293T cells (murine TRPV1, E571A, C-terminal eYFP); test: Patch-clamp activation of TRPV1, extracellular perfusion; type: cell-based
[5] = biological target: T1, TRPV1 channels expressed in HEK293T cells (murine TRPV1, E571A, C-terminal eYFP); test: Single-channel recording of TRPV1; type: cell-based; details: outside-out; 300 μM RhTx2, on first perfusion
TRPV2 = test: Whole-cell patch-clamp of TRPV2; type: cell-based; details: n = 4
Method in brief: as §1

[6] = biological target: T1, TRPV1 channels expressed in HEK293T cells (murine TRPV1, E571A, C-terminal eYFP); test: Inside-out patch-clamp of TRPV1, intracellular perfusion; type: cell-based

CCOC(=O)C1=C(c2ccccc2)NC(C)=C(C(=O)SCCOC)C1CC (stereo not drawn) [MRS1477]
analgesic effect and side effects, literature (in words) (TRPV1 [1]): analgesic effects without side effects such as hyperthermia
TRPV1 allosteric modulation, literature (in words) (TRPV1 [2]; ref Kaszas et al., 2012, Lebovitz et al.): positively and allosterically modulate the ligand activation of TRPV1

CC[C@H](C)[C@H](NC(=O)[C@@H]1CSSC[C@@H]2NC(=O)[C@H]([C@@H](C)O)NC(=O)[C@H](C(C)C)NC(=O)CNC(=O)[C@H](CC(N)=O)NC(=O)[C@@H](NC(=O)[C@@H]3CCCN3C(=O)[C@H](CC(N)=O)NC(=O)[C@H](CC(N)=O)NC(=O)[C@H](CC(C)C)NC(=O)[C@H](Cc3ccc(O)cc3)NC(=O)[C@H](CCCCN)NC(=O)[C@H](CO)NC(=O)[C@@H](N)CC(N)=O)CSSC[C@H](NC(=O)[C@H](CCCNC(=N)N)NC(=O)[C@H](Cc3ccc(O)cc3)NC(=O)CNC(=O)[C@H](CO)NC(=O)[C@@H]3CCCN3C2=O)C(=O)N[C@@H](CO)C(=O)N[C@@H]([C@@H](C)CC)C(=O)N[C@@H](C(C)C)C(=O)N[C@@H](CC(=O)O)C(=O)N[C@@H](CCCCN)C(=O)N[C@@H](CCC(N)=O)C(=O)N1)C(=O)N[C@@H](CCCCN)C(=O)N[C@@H](CCCCN)C(=O)N[C@@H](CCC(=O)O)C(=O)O [RhTx2] (H-NSKYLNNPCNGVTCPSGYRCSIVDKQCIKKE-OH; disulfide 9-20, 14-27; N-terminus and C-terminus assumed)
current activation in TRPV3 compared with TRPV1 (in words) (TRPV3): much smaller
steady state open probability in the desensitized state (in words) [3]: significantly lower than that of RhTx
change in EC50, RhTx2 vs RhTx (fold) ([4]; EC50 of RhTx2 relative to RhTx, apparent binding affinity much lower): ~100 fold
selectivity (in words) ([4]; TRPV1 vs TRPV2 and TRPV3, whole-cell, n = 4 per channel): selective for TRPV1 channel
TRPV1 activation (in words) ([4]; perfused from extracellular side, whole-cell recording, HEK293T): robustly activated TRPV1
initial single-channel opening (in words) [5]: strong channel opening
current activation in TRPV2 compared with TRPV1 (in words) (TRPV2): much smaller

CC[C@H](C)[C@H](NC(=O)[C@@H]1CSSC[C@@H]2NC(=O)[C@H]([C@@H](C)O)NC(=O)[C@H](C(C)C)NC(=O)CNC(=O)[C@H](CC(N)=O)NC(=O)[C@@H](NC(=O)[C@@H]3CCCN3C(=O)[C@H](CC(N)=O)NC(=O)[C@H](CC(N)=O)NC(=O)[C@@H](N)CC(C)C)CSSC[C@H](NC(=O)[C@H](CCCNC(=N)N)NC(=O)[C@H](Cc3ccc(O)cc3)NC(=O)CNC(=O)[C@H](CO)NC(=O)[C@@H]3CCCN3C2=O)C(=O)N[C@@H](CO)C(=O)N[C@@H]([C@@H](C)CC)C(=O)N[C@@H](C(C)C)C(=O)N[C@@H](CC(=O)O)C(=O)N[C@@H](CCCCN)C(=O)N[C@@H](CCC(N)=O)C(=O)N1)C(=O)N[C@@H](CCCCN)C(=O)N[C@@H](CCCCN)C(=O)N[C@@H](CCC(=O)O)C(=O)O [RhTx] (H-LNNPCNGVTCPSGYRCSIVDKQCIKKE-OH; disulfide 5-16, 10-23; N-terminus and C-terminus assumed)
mechanism of TRPV1 desensitization, literature (in words) (TRPV1 [2]; ref Yang et al., 2015, Luo et al., 2019): mechanistically similar to the heat desensitization
TRPV1 activation, literature (in words) (TRPV1 [2]; ref Yang et al., 2015): strongly activates TRPV1
binding site on TRPV1, literature (in words) (TRPV1 [2]; ref Yang et al., 2015): binds to the outer pore region above the pore helix

COc1cc(CNC(=O)CCCC/C=C/C(C)C)ccc1O [capsaicin]
TRPV1 activation by intracellular application (in words) [6]: robustly activated

Oc1cc2c(cc1O)CN(C(=S)NCCc1ccc(Cl)cc1)CCC2 [capsazepine]
mode of inhibition vs capsaicin, literature (in words) (TRPV1 [2]; ref Cao et al., 2013, Yang et al., 2015): competitive inhibitor
block of RhTx2 activation of TRPV1 (in words) [4]: cannot be blocked
